In ChEMBL document CHEMBL4725347, “Discovery of a Monoiodo Aza-BODIPY Near-Infrared Photosensitizer: in vitro and in vivo Evaluation for Photodynamic Therapy” (J Med Chem, 2020):

Columns and labels:
[1] = Stability of the compound in acetonitrile assessed as compound degradation under dark condition; assay type: physicochemical
[2] = Induction of singlet oxygen generation in PBS containing 1% Cremophor EL/1,2-propanediol (10:3, v:v) system assessed as relative rate of DPBF degradation to MB at 1 uM irradiated with 90 mW/cm2 halogen light; assay type: functional
In short: (§1)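 Singlet oxygen generation measured with 1,3-diphenylisobenzofuran (DPBF) as scavenger. The decrease in DPBF absorbance at 411 nm was monitored over time during light irradiation, and the photodegradation rate was calculated.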

[3] = Absorption property of the compound in acetonitrile assessed as absorption coefficient by UV-visible spectrophotometric method; assay type: physicochemical
In short: (§2)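 Electronic absorption spectra recorded by UV-visible spectrophotometry at room temperature. Solvents were chloroform, isopropanol, acetonitrile, DMF, and PBS buffer containing 1% Cremophor EL/1,2-propanediol (10:3, v:v). Chloroform data were referenced to the non-halogenated parent dye.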

[4] = Photostability of the compound in isopropanol assessed as compound degradation irradiated with 90 mW/cm2 light; assay type: physicochemical
[5] = Dark toxicity in human MCF7 cells assessed as reduction in cell viability after 3 hrs by MTT assay; assay type: cell-based
[6] = Absorption property of the compound in isopropanol assessed as absorption coefficient by UV-visible spectrophotometric method; assay type: physicochemical; in short: as §2
HeLa = test: Phototoxicity against human HeLa cells assessed as reduction in cell viability preincubated for 3 hrs followed by 54 J/cm2 light irradiation and measured after 24 hrs by MTT assay; assay type: functional, cell-based; conditions: light or radiation study
In short: (§3)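 PS formulated in PBS containing Cremophor EL/1,2-propanediol (10:3, v:v) after THF removal, filtered, with concentration confirmed by UV-Vis. Cells were grown in DMEM with 10% FBS and seeded at 3×10^3 per well overnight. They were incubated with PS for 3 h, irradiated at λ > 590 nm, kept 24 h at 37 °C, then given MTT (0.5 mg/mL, 4 h) with DMSO solubilization and A490 read-out.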

[7] = Photostability of the compound in N,N-dimethylformamide assessed as compound degradation irradiated with 90 mW/cm2 light; assay type: physicochemical
[8] = Absorption property of the compound in N,N-dimethylformamide assessed as absorption coefficient by UV-visible spectrophotometric method; assay type: physicochemical; in short: as §2
[9] = Dark toxicity in human SW480 cells assessed as reduction in cell viability after 3 hrs by MTT assay; assay type: cell-based
[10] = Absorption property of the compound in chloroform assessed as hypsochromic shift by measuring maximum absorption wavelength by UV-visible spectrophotometric method; assay type: physicochemical; in short: as §2
SW480 = test: Phototoxicity against human SW480 cells assessed as reduction in cell viability preincubated for 3 hrs followed by 54 J/cm2 light irradiation and measured after 24 hrs by MTT assay; assay type: functional, cell-based; conditions: SW480, light or radiation study; in short: as §3
[11] = Stability of the compound in PBS containing 1% Cremophor EL/1,2-propanediol (10:3, v:v) system assessed as compound degradation under dark condition; assay type: physicochemical; conditions: buffer
[12] = Induction of singlet oxygen generation in isopropanol assessed as relative rate of DPBF degradation to MB at 1 uM irradiated with 90 mW/cm2 halogen light; assay type: functional; in short: as §1
[13] = Absorption property of the compound in PBS containing 1% Cremophor EL/1,2-propanediol (10:3, v:v) system assessed as absorption coefficient by UV-visible spectrophotometric method; assay type: physicochemical; conditions: buffer; in short: as §2
[14] = Photostability of the compound in acetonitrile assessed as compound degradation irradiated with 90 mW/cm2 light; assay type: physicochemical
[15] = Dark toxicity in human HeLa cells assessed as reduction in cell viability after 3 hrs by MTT assay; assay type: cell-based
In short: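 Compound was formulated with Cremophor EL/1,2-propanediol in PBS, filtered, and its concentration confirmed by UV-Vis. HeLa cells in DMEM with 10% FBS at 37 °C, 5% CO2 were seeded at 3×10^3 cells/well and adhered overnight. Cells were exposed to graded concentrations for 3 h without light, incubated 24 h, then MTT 0.5 mg/mL for 4 h; formazan dissolved in DMSO, A490 read.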

[16] = Emission property of the compound in chloroform assessed as maximum emission wavelength by fluorescence spectrophotometric method; assay type: physicochemical
In short: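 Fluorescence spectrum recorded in chloroform by fluorescence spectrophotometer at room temperature.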

MCF7 = test: Phototoxicity against human MCF7 cells assessed as reduction in cell viability preincubated for 3 hrs followed by 54 J/cm2 light irradiation and measured after 24 hrs by MTT assay; assay type: functional, cell-based; conditions: MCF7, light or radiation study; in short: as §3
[17] = Photostability of the compound in PBS containing 1% Cremophor EL/1,2-propanediol (10:3, v:v) system assessed as compound degradation irradiated with 90 mW/cm2 light; assay type: physicochemical; conditions: buffer
[18] = Induction of singlet oxygen generation in N,N-dimethylformamide assessed as relative rate of DPBF degradation to MB at 1 uM irradiated with 90 mW/cm2 halogen light; assay type: functional; in short: as §1
[19] = Absorption property of the compound in chloroform assessed as absorption coefficient by UV-visible spectrophotometric method; assay type: physicochemical; in short: as §2

Activity [10] [nm] | Activity [16] [nm] | Activity [19] [M⁻¹ cm⁻¹] | Compound | IC50 at 3 h [5] [µM] | IC50 (HeLa) [µM] | IC50 at 3 h [9] [µM] | IC50 (SW480) [µM] | IC50 at 3 h [15] [µM] | IC50 (MCF7) [µM] | fold change (FC) [18] | also measured
679 | 720 | 81000 | COc1ccc(C2=[N+]3C(=Nc4c(-c5ccccc5)cc(-c5ccc(OC)cc5)n4[B-]3(F)F)C(c3ccccc3)=C2Br)cc1 | > 50 | 0.27 | > 50 | 0.28 | > 50 | 0.35 | 0.19 | Stabilty [1]: Unstable; fold change (FC) [2]: 0.83; Activity [3]: 59300 M⁻¹ cm⁻¹; Stabilty [4]: Stable; Activity [6]: 59300 M⁻¹ cm⁻¹; Stabilty [7]: Unstable; Activity [8]: 59300 M⁻¹ cm⁻¹; Stabilty [11]: Unstable; fold change (FC) [12]: 1.1; Activity [13]: 34000 M⁻¹ cm⁻¹; Stabilty [14]: Stable; Stabilty [17]: Stable
688 | 725 | 99000 | COc1ccc(C2=[N+]3C(=Nc4c(-c5ccccc5)cc(-c5ccc(OC)cc5)n4[B-]3(F)F)C(c3ccccc3)=C2)cc1 | > 50 | 11.6 | > 50 | 12.1 | > 50 | 9.4 | 0.04 | Stabilty [1]: Unstable; fold change (FC) [2]: 0.3; Stabilty [4]: Stable; Stabilty [7]: Unstable; Stabilty [11]: Unstable; fold change (FC) [12]: 0.28; Stabilty [14]: Stable; Stabilty [17]: Stable
714 | 753 | 73700 | COc1ccc2c(c1)CCc1c(-c3ccccc3)c3n(c1-2)[B-](F)(F)[N+]1=C(c2ccc(C)s2)C(Br)=C(c2ccccc2)C1=N3 | > 50 | 22.6 | > 50 | > 25 | > 50 | > 25 | 0.14 | 
689 | 725 | 101300 | COc1ccc(C2=[N+]3C(=Nc4c(-c5ccccc5)c5c(n4[B-]3(F)F)-c3ccc(OC)cc3CC5)C(c3ccccc3)=C2I)cc1 | > 50 | 0.081 | > 50 | 0.12 | > 50 | 0.14 | 1.2 | 
682 | 709 | 104400 | COc1ccc2c(c1)CCc1c(-c3ccccc3)c3n(c1-2)[B-](F)(F)[N+]1=C(c2ccc(C)cc2)C(Br)=C(c2ccccc2)C1=N3 | > 50 | 1.2 | > 50 | 15.6 | > 50 | 8.1 | 0.14 | 
682 | 709 | 110000 | COc1ccc2c(c1)CCc1c(-c3ccccc3)c3n(c1-2)[B-](F)(F)[N+]1=C(c2ccc(C)cc2)C(I)=C(c2ccccc2)C1=N3 | > 50 | 0.11 | > 50 | 0.66 | > 50 | 0.41 | 0.25 | 
732 | 768 | 91300 | Cc1ccc(C2=[N+]3C(=Nc4c(-c5ccccc5)c(I)c(-c5ccc(C)s5)n4[B-]3(F)F)C(c3ccccc3)=C2I)s1 | > 50 | > 25 | > 50 | > 25 | > 50 | 16.4 | 0.36 | 
716 | 756 | 76900 | COc1ccc2c(c1)CCc1c(-c3ccccc3)c3n(c1-2)[B-](F)(F)[N+]1=C(c2ccc(C)s2)C(I)=C(c2ccccc2)C1=N3 | > 50 | 12.3 | > 50 | 21.4 | > 50 | 16.6 | 0.42 | 
658 | 685 | 83600 | Cc1ccc(C2=[N+]3C(=Nc4c(-c5ccccc5)cc(-c5ccc(C)cc5)n4[B-]3(F)F)C(c3ccccc3)=C2Br)cc1 | > 50 | 7.2 | > 50 | > 25 | > 50 | 2.6 | 0.12 | 
692 | 724 | 90300 | COc1ccc(C2=[N+]3C(=Nc4c(-c5ccccc5)c5c(n4[B-]3(F)F)-c3ccc(OC)cc3CC5)C(c3ccccc3)=C2Br)cc1 | > 50 | 0.83 | > 50 | 1.9 | > 50 | 4.5 | 0.17 | 
662 | 688 | 92000 | Cc1ccc(C2=[N+]3C(=Nc4c(-c5ccccc5)c(I)c(-c5ccc(C)cc5)n4[B-]3(F)F)C(c3ccccc3)=C2I)cc1 | > 50 | 13.4 | > 50 | > 25 | > 50 | 5.3 | 0.28 | 
695 | 740 | 81500 | COc1ccc2c(c1)CCc1c(-c3ccccc3)c3n(c1-2)[B-](F)(F)[N+]1=C(c2cccs2)C(I)=C(c2ccccc2)C1=N3 | > 50 | 0.46 | > 50 | 0.83 | > 50 | 0.75 | 0.37 | 
659 | 690 | 89600 | Cc1ccc(C2=[N+]3C(=Nc4c(-c5ccccc5)cc(-c5ccc(C)cc5)n4[B-]3(F)F)C(c3ccccc3)=C2I)cc1 | > 50 | 2.6 | > 50 | 12.4 | > 50 | 1.2 | 0.26 | 
732 | 766 | 71700 | Cc1ccc(C2=[N+]3C(=Nc4c(-c5ccccc5)cc(-c5ccc(C)s5)n4[B-]3(F)F)C(c3ccccc3)=C2I)s1 | > 50 | 15.6 | > 50 | 20.6 | > 50 | 7.7 | 0.32 | 
658 | 685 | 79900 | Cc1ccc(C2=[N+]3C(=Nc4c(-c5ccccc5)c(Br)c(-c5ccc(C)cc5)n4[B-]3(F)F)C(c3ccccc3)=C2Br)cc1 | > 50 | 4.3 | > 50 | 16.1 | > 50 | 1.5 | 0.22 | 
